# Screening data (PubChem BioAssay)
# E-sel inducer = induces E-selectin expression in human endothelial cells; P16581; HUVEC E-selectin immunofluorescence imaging; normalized: neutral wells 0, TNF-alpha wells 100; activation, % at 7.58 µM; 260,000 compounds, 0.37% hits; AID 686992;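 active = mean E-selectin-positive cell signal at least 10% of the positive control, reached in at least 60% of replicates, without over 20% cell loss; inconclusive = no rule given, readout overlaps actives, possibly toxicity-flagged; inactive = the rest, including those meeting only one limit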
#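 Test system – human umbilical vein endothelial cells (HUVEC), E-selectin induction · Input – 3,000 HUVEC seeded per well · Buffer or medium – EGM-2, gelatin · Compound dosing – single-point compound dose · Detection – immunofluorescence imaging · Measure – percent E-selectin-positive cells · Controls – TNF-alpha high, DMSO low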
# ERAP1 HTS inh = ERAP1 (human) enzyme inhibition; Q9NZ08; recombinant ERAP1, Leu-AMC fluorescence, 60 min; inhibition, % at 10.7 µM; 340,000 compounds, 0.15% hits; AID 652197;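 active = mean replicate inhibition of at least 30%, or all replicates individually reaching that 30% level; inactive = mean below 30% and not every replicate reaching it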;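 note: 0% = neutral control wells and 100% = L-leucinethiol positive control wells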
# Target sequence (Q9NZ08 whole entry, looked up): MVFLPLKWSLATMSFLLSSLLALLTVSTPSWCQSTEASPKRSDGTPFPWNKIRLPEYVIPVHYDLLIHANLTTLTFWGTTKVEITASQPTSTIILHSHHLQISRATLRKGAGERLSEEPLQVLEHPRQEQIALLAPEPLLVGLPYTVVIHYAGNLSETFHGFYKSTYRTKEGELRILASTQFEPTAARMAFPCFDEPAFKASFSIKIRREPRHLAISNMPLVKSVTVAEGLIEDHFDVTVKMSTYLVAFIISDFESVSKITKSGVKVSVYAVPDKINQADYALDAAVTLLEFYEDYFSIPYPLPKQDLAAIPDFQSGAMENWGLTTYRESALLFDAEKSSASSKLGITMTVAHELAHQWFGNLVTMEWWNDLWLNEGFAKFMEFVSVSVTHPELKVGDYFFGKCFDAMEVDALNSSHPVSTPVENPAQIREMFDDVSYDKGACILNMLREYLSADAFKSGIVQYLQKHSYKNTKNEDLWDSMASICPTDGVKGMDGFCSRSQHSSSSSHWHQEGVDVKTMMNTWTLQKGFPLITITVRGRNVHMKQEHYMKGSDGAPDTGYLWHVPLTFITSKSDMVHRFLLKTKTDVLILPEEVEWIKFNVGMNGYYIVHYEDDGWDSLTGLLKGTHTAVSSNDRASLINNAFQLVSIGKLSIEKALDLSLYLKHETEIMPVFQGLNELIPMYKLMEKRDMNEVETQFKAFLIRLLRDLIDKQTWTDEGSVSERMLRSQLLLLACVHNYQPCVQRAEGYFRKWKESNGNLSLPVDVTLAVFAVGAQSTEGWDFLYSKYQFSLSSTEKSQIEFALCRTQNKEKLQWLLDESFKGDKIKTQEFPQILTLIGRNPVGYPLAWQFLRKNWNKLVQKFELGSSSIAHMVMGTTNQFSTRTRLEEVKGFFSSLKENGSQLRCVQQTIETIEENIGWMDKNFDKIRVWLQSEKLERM
# SIRT5 block = blocks human SIRT5 desuccinylation of peptide; AID 652115; Purified SirT5, succinyl-peptide AMC, trypsin-coupled fluorescence; 330,000 compounds, 1.1% hits; inhibition, % at 15 µM; in the data active = inhibition above about 15%; inconclusive = no clear call, values can overlap the other calls
# AF4-AF9 inh = blocks AF4 peptide binding to human AF9. P42568. AlphaScreen, biotin-AF4 peptide binding to FLAG-AF9. inhibition, % at 10 µM. 350,000 compounds, 0.47% hits;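 active = every replicate reaching a set inhibition limit, whatever the replicate mean, cut at about 25% in these data; inconclusive = mean inhibition reaches that limit but some replicates miss it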;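 note: 0% = plate neutral control median and 100% = total signal loss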
# S100A4 inh HTS = S100A4-myosin IIA interaction inhibition. P26447. S100A4/TAMRA-MyoIIA peptide fluorescence polarization. inhibition, % at 10.7 µM. 360,000 compounds, 0.14% hits. AID 652163;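 active = mean inhibition of at least 70% across replicates, with every replicate also reaching that level; inconclusive = mean inhibition reaches 70% but some replicates fall short; inactive = mean inhibition below 70%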
#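 Material: human S100A4 monomer with TAMRA-labelled myosin IIA peptide; buffer or medium: HEPES pH 7.2 with CaCl2, KCl, NaCl, DTT, Triton; compound dosing: one concentration per compound; schedule: 5 min incubation before reading; benchmarks: neutral control DMSO, positive control TFP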
# Ecoli rRNA inh = inhibits bacterial ribosomal RNA function over humanized ribosomes. E. coli WT GFP vs humanized-ribosome RFP mutants, fluorescence, 24 h; stronger effect = lower value; DMSO median 0, no signal -100. GFP signal change (wild-type ribosome), % (concentration not given with the values). 350,000 compounds, 1.6% hits;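 active = significant combined selectivity score with lowered wild-type GFP, culture density cut under 30%, mutant RFP and density less affected; inactive = any of these conditions unmet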
# An asterisk follows results filed as active; ? = inconclusive; / = no result given; ! = not confirmed by another sample. Sampled rows, rich in hits. Any-hit rate of the full collection: about 3.4%.
SMILES,E-sel inducer,ERAP1 HTS inh,SIRT5 block,AF4-AF9 inh,S100A4 inh HTS,Ecoli rRNA inh
CNC(=O)C[C@H]1CC[C@H]2[C@@H](COc3ccc(NC(=O)Nc4ccccc4F)cc3C(=O)N2C)O1,0,4,-8,-2,-2,3
Cc1ccc(C23CC4CC(CC(C(=O)N(C)C)(C4)C2)C3)cc1,/,4,-1,1,3,-12
COc1ccc(NC(=O)Nc2ccc3c(c2)C(=O)N([C@H](C)CO)C[C@@H](C)[C@H](CN(C)C(=O)Nc2ccc(F)cc2)OCCCC[C@@H](C)O3)cc1,0,-2,10,5,-7,-1
C[C@H]1CCC/C=C/[C@@H]2C[C@H](O)C[C@H]2[C@H](O)[C@H](S(=O)c2ccc(O)cc2)CC(=O)O1 (some centres undefined),1,67*,-4,8,-8,-17
O=C1C(Cc2ccccc2)Nc2ncnc(N3CCOCC3)c2N1Cc1ccc(Cl)cc1 (centres undefined),4,-1,/,3,3,-21*!
COc1ccccc1NC(=O)Nc1ccc2c(c1)C(=O)N(C)C[C@H](OC)[C@@H](C)CN(C)[C@@H](C)CO2,0,/,6,1,9,1
O=C(Nc1ccccc1Cl)N1C[C@@H]2[C@H](c3ccccc31)[C@@H](CO)N2Cc1ccncc1,0,-1,1,-2,22,-11
COc1ccccc1N1CCN(S(=O)(=O)c2ccccc2F)CC1,/,0,8,2,-2,-22*
C[C@@H]1CN([C@H](C)CO)C(=O)Cc2cc(NS(=O)(=O)c3cccs3)ccc2O[C@@H]1CN(C)C(=O)Nc1cccc2ccccc12,-14,/,/,/,/,0
O=C(C[C@H]1C[C@H]2c3cc(NS(=O)(=O)c4ccc(F)cc4)ccc3O[C@H]2[C@H](CO)O1)NCc1ccc(Oc2ccccc2)cc1,0,-1,12,0,1,-8
NC1=NC(=O)/C(=C/c2cccc(F)c2)S1,54*,-1,-2,0,3,8
C=CCn1cc(C(=O)N2CCN(CC)CC2)c(=O)c2cc(S(=O)(=O)N(CC)CC)ccc21,0,5,-6,45*,1,-2
CCN(C(=S)Nc1ccc(C(C)=O)cc1)C1CCCCC1,1,0,21*,-3,1,-2
COc1ccc(NC(=O)CSc2nnc3ccc(-c4cccnc4)nn23)cc1,1,5,2,-2,-2,0
C[C@H]1CN([C@@H](C)CO)C(=O)c2cccc(NC(=O)C3CC3)c2O[C@@H]1CN(C)Cc1ccc2c(c1)OCO2,0,-2,3,-1,122*,-3
N#C/C(=C\c1cccc(O)c1)c1nc2ccccc2o1,1,6,1,3,0,-18*
CC(C)C(=O)Nc1ncc(Cc2ccccc2Cl)s1,0,4,1,0,0,9
CNC[C@H]1Oc2ccc(NC(=O)NC(C)C)cc2CC(=O)N(C)C[C@@H]1C,/,/,/,/,/,3
C[C@@H]1CN([C@@H](C)CO)C(=O)Cc2cc(NC(=O)Cc3cn(C)c4ccccc34)ccc2O[C@H]1CN(C)C(=O)Nc1ccccc1,0,-1,1,3,-4,2
CCN(Cc1ccccc1)S(=O)(=O)CCNC(=O)c1ccc(OC)cc1,0,1,35*,-12,-7,-10
O=S(=O)(NCc1cccnc1)c1ccc(Cl)c2ccccc12,27*,0,-5,-1,0,-6
CC(=O)N1CC(C)Sc2ccc(S(=O)(=O)NCCc3ccc(C)cc3)cc21 (centres undefined),/,-2,2,-3,-2,-44
COc1ccc(NC(=O)NC2(C(=O)N3CCOCC3)CCCCC2)cc1,39*,-4,-3,1,-2,1
CN(C)C(=O)c1ccc(-c2ccc([C@H]3[C@H](CO)N4CCCCN(CCC(F)(F)F)C[C@@H]34)cc2)cc1,0,1,33*,6,-1,-2
O=C1CC(c2ccc(O)cc2)Oc2ccccc21 (centres undefined),/,4,-3,2,-14,-16
C[C@H](CO)N1C[C@H](C)[C@@H](CN(C)Cc2ccc(Cl)c(Cl)c2)OCc2ccccc2-c2c(n(C)c3ccccc23)C1=O,/,/,/,/,/,4
C[C@H](CO)N1C[C@H](C)[C@H](CN(C)S(=O)(=O)c2ccc(F)cc2)Oc2c(NC(=O)c3nc4ccccc4s3)cccc2C1=O,0,0,24*,1,-25,-4
N#CC(Sc1ccccn1)c1ccc(Cl)cc1Cl (centres undefined),/,-1,/,-3,5,-21*
C[C@H]1CN([C@@H](C)CO)C(=O)c2cc(-c3cccc(F)c3)cnc2O[C@@H]1CN(C)Cc1cccnc1,-1,-4,-7,-1,8,-2
